What was measured:
Format in all cases: functional
NCI-H23 = assay: Growth inhibition of human NCI-H23 cells at 10 uM after 48 hrs by coulter counting; conditions: NCI-H23, 48 h, read-out: GI
In short: (§1)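 Single-dose primary screen across the full NCI 60-cell-line panel. Stocks were made in DMSO and diluted in PBS to a final DMSO below 1%. Cultures at 6 × 10⁴ cells/ml were run in duplicate wells alongside PBS/DMSO vehicle controls at 37 °C in humidified 5% CO₂. Data were expressed as percent growth of treated cells.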

MCF7 = assay: Growth inhibition of human MCF7 cells at 10 uM after 48 hrs by coulter counting; conditions: MCF7, 48 h, read-out: GI; in short: as §1
NCI-H460 = assay: Growth inhibition of human NCI-H460 cells at 10 uM after 48 hrs by coulter counting; conditions: NCI-H460, 48 h, read-out: GI; in short: as §1
NCI/ADR-RES = assay: Growth inhibition of human NCI/ADR-RES cells at 10 uM after 48 hrs by coulter counting; conditions: read-out: GI; in short: as §1
HCC 2998 = assay: Growth inhibition of human HCC2998 cells at 10 uM after 48 hrs by coulter counting; conditions: HCC 2998, 48 h, read-out: GI; in short: as §1
SNB-19 = assay: Growth inhibition of human SNB19 cells at 10 uM after 48 hrs by coulter counting; conditions: SNB-19, 48 h, read-out: GI; in short: as §1
SK-MEL-5 = assay: Growth inhibition of human SK-MEL-5 cells at 10 uM after 48 hrs by coulter counting; conditions: SK-MEL-5, 48 h, read-out: GI; in short: as §1
K562 = assay: Growth inhibition of human K562 cells at 10 uM after 48 hrs by coulter counting; conditions: K562, 48 h, read-out: GI; in short: as §1
DU-145 = assay: Growth inhibition of human DU145 cells at 10 uM after 48 hrs by coulter counting; conditions: DU-145, 48 h, read-out: GI; in short: as §1
KM12 = assay: Growth inhibition of human KM12 cells at 10 uM after 48 hrs by coulter counting; conditions: KM12, 48 h, read-out: GI; in short: as §1
T47D = assay: Growth inhibition of human T47D cells at 10 uM after 48 hrs by coulter counting; conditions: read-out: GI
In short: (§2)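 Single-dose screen in the NCI 60 human tumor cell line panel (nine subpanels). Compounds dissolved in DMSO and diluted in phosphate buffered saline, keeping final DMSO below 1%. Added in duplicate wells to cells at 6 × 10⁴ cells/ml. Controls held PBS and DMSO at matching dilutions. Incubated at 37 °C, humidified, 5% CO₂. Reported as percent growth of treated cells.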

HCT-116 = assay: Growth inhibition of human HCT116 cells at 10 uM after 48 hrs by coulter counting; conditions: HCT-116, 48 h, read-out: GI; in short: as §1
NCI-H522 = assay: Growth inhibition of human NCI-H522 cells at 10 uM after 48 hrs by coulter counting; conditions: NCI-H522, 48 h, read-out: GI; in short: as §1
LOX IMVI = assay: Growth inhibition of human LOXIMVI cells at 10 uM after 48 hrs by coulter counting; conditions: read-out: GI; in short: as §1
UACC-62 = assay: Growth inhibition of human UACC62 cells at 10 uM after 48 hrs by coulter counting; conditions: UACC-62, 48 h, read-out: GI; in short: as §2
IGROV-1 = assay: Growth inhibition of human IGROV1 cells at 10 uM after 48 hrs by coulter counting; conditions: IGROV-1, 48 h, read-out: GI; in short: as §1
A549 = assay: Growth inhibition of human A549 cells at 10 uM after 48 hrs by coulter counting; conditions: A549, 48 h, read-out: GI; in short: as §1
SK-MEL-28 = assay: Growth inhibition of human SK-MEL-28 cells at 10 uM after 48 hrs by coulter counting; conditions: SK-MEL-28, 48 h, read-out: GI; in short: as §1
HOP-62 = assay: Growth inhibition of human HOP62 cells at 10 uM after 48 hrs by coulter counting; conditions: HOP-62, 48 h, read-out: GI; in short: as §1
HL-60(TB) = assay: Growth inhibition of human HL-60(TB) cells at 10 uM after 48 hrs by coulter counting; conditions: HL-60, 48 h, read-out: GI
In short: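 Test compound was dissolved in DMSO and diluted in phosphate-buffered saline to a final DMSO level below 1%. Dilutions were plated in duplicate with cell culture at 6 × 10⁴ cells/ml. Vehicle controls held PBS and DMSO at matching dilutions. Incubation was at 37 °C, humidified, under 5% CO₂. Data were reported as percent growth of treated cells.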

BT-549 = assay: Growth inhibition of human BT549 cells at 10 uM after 48 hrs by coulter counting; conditions: BT-549, 48 h, read-out: GI; in short: as §1
SF-295 = assay: Growth inhibition of human SF295 cells at 10 uM after 48 hrs by coulter counting; conditions: SF-295, 48 h, read-out: GI; in short: as §1
MDA-MB-435 = assay: Growth inhibition of human MDA-MB-435 cells at 10 uM after 48 hrs by coulter counting; conditions: MDA-MB-435, 48 h, read-out: GI; in short: as §1
ACHN = assay: Growth inhibition of human ACHN cells at 10 uM after 48 hrs by coulter counting; conditions: read-out: GI; in short: as §1
CCRF-CEM = assay: Growth inhibition of human CCRF-CEM cells at 10 uM after 48 hrs by coulter counting; conditions: read-out: GI; in short: as §1
HT-29 = assay: Growth inhibition of human HT-29 cells at 10 uM after 48 hrs by coulter counting; conditions: HT-29, 48 h, read-out: GI; in short: as §1
SF-268 = assay: Growth inhibition of human SF268 cells at 10 uM after 48 hrs by coulter counting; conditions: SF-268, 48 h, read-out: GI; in short: as §1
NCI-H226 = assay: Growth inhibition of human NCI-H226 cells at 10 uM after 48 hrs by coulter counting; conditions: NCI-H226, 48 h, read-out: GI; in short: as §1
UACC-257 = assay: Growth inhibition of human UACC257 cells at 10 uM after 48 hrs by coulter counting; conditions: UACC-257, 48 h, read-out: GI; in short: as §2
UO-31 = assay: Growth inhibition of human UO31 cells at 10 uM after 48 hrs by coulter counting; conditions: UO-31, 48 h, read-out: GI; in short: as §2
SNB-75 = assay: Growth inhibition of human SNB75 cells at 10 uM after 48 hrs by coulter counting; conditions: SNB-75, 48 h, read-out: GI; in short: as §1
CAKI-1 = assay: Growth inhibition of human Caki1 cells at 10 uM after 48 hrs by coulter counting; conditions: CAKI-1, 48 h, read-out: GI; in short: as §1
RPMI-8226 = assay: Growth inhibition of human RPMI8226 cells at 10 uM after 48 hrs by coulter counting; conditions: RPMI-8226, 48 h, read-out: GI; in short: as §1
MOLT-4 = assay: Growth inhibition of human MOLT4 cells at 10 uM after 48 hrs by coulter counting; conditions: MOLT-4, 48 h, read-out: GI; in short: as §1
OVCAR-4 = assay: Growth inhibition of human OVCAR4 cells at 10 uM after 48 hrs by coulter counting; conditions: OVCAR-4, 48 h, read-out: GI; in short: as §1
U-251 = assay: Growth inhibition of human U251 cells at 10 uM after 48 hrs by coulter counting; conditions: U-251, 48 h, read-out: GI; in short: as §2
EKVX = assay: Growth inhibition of human EKVX cells at 10 uM after 48 hrs by coulter counting; conditions: read-out: GI; in short: as §1
M14 = assay: Growth inhibition of human M14 cells at 10 uM after 48 hrs by coulter counting; conditions: M14, 48 h, read-out: GI; in short: as §1
A498 = assay: Growth inhibition of human A498 cells at 10 uM after 48 hrs by coulter counting; conditions: A498, 48 h, read-out: GI; in short: as §1
SK-MEL-2 = assay: Growth inhibition of human SK-MEL-2 cells at 10 uM after 48 hrs by coulter counting; conditions: SK-MEL-2, 48 h, read-out: GI; in short: as §1
[1] = Growth inhibition of human NCI-322M cells at 10 uM after 48 hrs by coulter counting; conditions: read-out: GI; in short: as §1
SF-539 = assay: Growth inhibition of human SF539 cells at 10 uM after 48 hrs by coulter counting; conditions: SF-539, 48 h, read-out: GI; in short: as §1

COc1ccc(/C=C2\CCCC3=C2N=C2SC=CN2C3c2ccc(OC)cc2)cc1 (configuration not stated)
inhibition of growth at 10 µM (NCI-H23): > 10% | inhibition of growth at 10 µM (MCF7): > 10% | inhibition of growth at 10 µM (NCI-H460): > 10% | inhibition of growth at 10 µM (NCI/ADR-RES): > 10% | inhibition of growth at 10 µM (HCC 2998): > 10% | inhibition of growth at 10 µM (SNB-19): > 10% | inhibition of growth at 10 µM (SK-MEL-5): > 10% | inhibition of growth at 10 µM (K562): > 10% | inhibition of growth at 10 µM (DU-145): > 10% | inhibition of growth at 10 µM (KM12): > 10% | inhibition of growth at 10 µM (T47D): > 10% | inhibition of growth at 10 µM (HCT-116): 17.6% | inhibition of growth at 10 µM (NCI-H522): > 10% | inhibition of growth at 10 µM (LOX IMVI): > 10% | inhibition of growth at 10 µM (UACC-62): > 10% | inhibition of growth at 10 µM (IGROV-1): > 10% | inhibition of growth at 10 µM (A549): > 10% | inhibition of growth at 10 µM (SK-MEL-28): > 10% | inhibition of growth at 10 µM (HOP-62): > 10% | inhibition of growth at 10 µM (HL-60(TB)): > 10% | inhibition of growth at 10 µM (BT-549): > 10% | inhibition of growth at 10 µM (SF-295): > 10% | inhibition of growth at 10 µM (MDA-MB-435): 15.4% | inhibition of growth at 10 µM (ACHN): > 10% | inhibition of growth at 10 µM (CCRF-CEM): > 10% | inhibition of growth at 10 µM (HT-29): > 10% | inhibition of growth at 10 µM (SF-268): > 10% | inhibition of growth at 10 µM (NCI-H226): 21.6% | inhibition of growth at 10 µM (UACC-257): > 10% | inhibition of growth at 10 µM (UO-31): 32% | inhibition of growth at 10 µM (SNB-75): > 10% | inhibition of growth at 10 µM (CAKI-1): 11.3% | inhibition of growth at 10 µM (RPMI-8226): 21% | inhibition of growth at 10 µM (MOLT-4): 14.4% | inhibition of growth at 10 µM (OVCAR-4): 15.4% | inhibition of growth at 10 µM (U-251): > 10% | inhibition of growth at 10 µM (EKVX): 12.5% | inhibition of growth at 10 µM (M14): 18.8% | inhibition of growth at 10 µM (A498): > 10% | inhibition of growth at 10 µM (SK-MEL-2): > 10% | inhibition of growth at 10 µM [1]: > 10% | inhibition of growth at 10 µM (SF-539): > 10%
